pIC50: −log10 of the molar value. The source made the active and inactive calls. The calls are words filed in the database; no cut-off is given here.
Key:
Vasopressin V1b receptor = target: T1, Vasopressin V1b receptor (Homo sapiens, UniProt P47901); test: Displacement of [3H]AVP from human vasopressin V1b receptor expressed in CHO cells co-expressing VIP-luciferase by scintillation counting-based whole cell binding assay
T1 sequence (P47901 whole entry): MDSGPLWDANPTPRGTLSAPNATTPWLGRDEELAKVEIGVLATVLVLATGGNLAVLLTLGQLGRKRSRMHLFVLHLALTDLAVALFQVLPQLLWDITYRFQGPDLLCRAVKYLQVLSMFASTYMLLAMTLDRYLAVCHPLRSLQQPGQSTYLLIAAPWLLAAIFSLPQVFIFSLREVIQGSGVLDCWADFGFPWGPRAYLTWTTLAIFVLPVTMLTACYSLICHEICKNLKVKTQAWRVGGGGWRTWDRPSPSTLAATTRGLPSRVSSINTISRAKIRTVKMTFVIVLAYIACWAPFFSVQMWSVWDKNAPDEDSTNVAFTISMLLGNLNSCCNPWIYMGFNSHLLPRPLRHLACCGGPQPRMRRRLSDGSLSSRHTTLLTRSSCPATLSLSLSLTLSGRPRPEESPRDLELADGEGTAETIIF
In short: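 Whole-cell binding in CHO cells stably expressing human V1b (VIP-luciferase line), grown at 37 °C, 5% CO2 in DMEM/F12 with 10% FBS and 0.4 mg/mL G418. Seeded at 30,000 cells, cultured overnight, washed with PBS. Serially diluted compound with 5 nM [3H]-AVP (final) in PBS, 10 mM MgCl2, 0.1% BSA, 1% DMSO, 30 min at room temperature. Wells washed, dried, scintillation counted.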

[1] = Apparent permeability of the compound from apical to basolateral side in human Caco2 cell membrane; conditions: Caco-2
[2] = Intrinsic clearance in human liver microsomes
[3] = Apparent permeability of the compound from basolateral to apical side in human Caco2 cell membrane; assay type: ADME, cell-based; conditions: Caco-2
Homo sapiens [4] = organism: Homo sapiens; test: Selectivity ratio for human vasopressin V1b receptor over human vasopressin V1a receptor
[5] = AUC (infinity) in Wistar rat at 1 mg/kg, iv; assay type: ADME, organism-based; set-up: time infinity, dose 1 mg/kg, route intravenous; conditions: plasma
In short: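 Male Wistar rats given a single intravenous dose of 1 mg/kg in 10% (v/v) DMA in water. AUC taken to infinity from plasma concentrations. Value reported as mean ± variability.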

[6] = AUCt in Wistar rat at 5 mg/kg, po; assay type: ADME, organism-based; set-up: dose 5 mg/kg, route oral; conditions: plasma
In short: (§1)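 Male Wistar rats. iv dose 1 mg/kg in 10% (v/v) DMA in water. po dose 5 mg/kg in 5% (v/v) mulgofen in saline. Oral AUC reported as AUCt, iv AUC as AUCinf. Values given as mean ± spread.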

Rattus norvegicus [7] = test: Reduction in desmopressin/CRH-induced ACTH release in po dosed rat hyphalamic-pituitary-adrenal hyperactivity model; assay type: functional, organism-based
In short: (§2)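 Rats dosed orally with compound or vehicle (5% mulgofen in saline) at T=0. CRH (0.3 µg/kg) or PBS given iv via jugular catheter at T+100 min. dDAVP (0.5 mg/kg) or PBS given iv at T+120 min. 0.5 ml blood taken at T+130 min, kept on ice, centrifuged at 4 °C, plasma stored at -40 °C. ACTH measured by ELISA, drug level by mass spectrometry.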

[8] = Clearance in Wistar rat at 1 mg/kg, iv; assay type: ADME, organism-based; set-up: dose 1 mg/kg, route intravenous; conditions: in vivo; in short: as §1
[9] = Inhibition of human Cytochrome P450; assay type: ADME
Homo sapiens [10] = organism: Homo sapiens; test: Selectivity ratio for human vasopressin V1b receptor over human oxytocin receptor
[11] = Elimination half life in Wistar rat at 1 mg/kg, iv; assay type: ADME, organism-based; set-up: dose 1 mg/kg, route intravenous; conditions: in vivo, read-out: beta t1/2 (converted); in short: as §1
Homo sapiens [12] = organism: Homo sapiens; test: Selectivity ratio for human vasopressin V1b receptor over human vasopressin V2 receptor
[13] = target: T2, Vasopressin V1b receptor (Homo sapiens) (UniProt P47901); test: Antagonist activity at human vasopressin V1b receptor expressed CHO cells co-expressing VIP-luciferase assessed as reporter gene linked AVP-mediated intracellular calcium mobilization; assay type: functional, cell-based
T2 sequence (whole entry): T1 sequence (P47901 whole entry)

[14] = Oral bioavailability in Wistar rat at 5 mg/kg, po; assay type: ADME, organism-based; conditions: in vivo; in short: as §1
[15] = Volume of distribution at steady state in Wistar rat at 1 mg/kg, iv; assay type: ADME, organism-based; set-up: dose 1 mg/kg, route intravenous; conditions: in vivo, read-out: Vdss; in short: as §1
Rattus norvegicus [16] = test: Reduction in desmopressin-induced ACTH release in rat hyphalamic-pituitary-adrenal hyperactivity model at 10 mg/kg, po; assay type: functional, organism-based; set-up: dose 10 mg/kg; in short: as §2

Row | SMILES | pIC50 (Vasopressin V1b receptor) | other results
1 | COc1cccc(-c2nc3ccc(-c4ccc(CN(C)C)o4)cc3c(=O)n2CC(=O)NC(C)C)c1 | 6.15 | –
2 | COc1ccccc1-c1nc2ccc(-c3cccc(CN4CCC4)c3)cc2c(=O)n1CC(=O)NC(C)C | 6.21 | –
3 | CC(C)NC(=O)Cn1c(-c2cccc(Cl)c2)nc2ccc(-c3cccc(CN4CCC4)c3)cc2c1=O | 7.22 | –
4 | CCN(CC)Cc1cccc(-c2ccc3nc(-c4ccccc4)n(CC(=O)NCC4CC4)c(=O)c3c2)c1 | 6.27 | –
5 | COc1cccc(-c2nc3ccc(-c4cc(CN(C)C)ccc4F)cc3c(=O)n2CC(=O)NC(C)C)c1 | 8.15 | Papp A→B [1]: 12.1 ×10⁻⁶ cm/s; microsomal CLint [2]: 58 µL/min/mg; Papp B→A [3]: 23.3 ×10⁻⁶ cm/s
6 | O=C(Cn1c(-c2ccccc2)nc2ccc(-c3cccc(CN4CCCCC4)c3)cc2c1=O)NCC1CC1 | 7.22 | –
7 | O=C(Cn1c(-c2ccccc2)nc2ccc(-c3cccc(CN4CCC4)c3)cc2c1=O)NC1CC1 | 5.59 | –
8 | COc1cccc(-c2nc3ccc(-c4cccc(CN(C)C)c4)cc3c(=O)n2CC(=O)NC(C)C)c1 | 8.05 | microsomal CLint [2]: 45 µL/min/mg
9 | O=C(Cn1c(-c2ccccc2)nc2ccc(-c3cccc(CN4CCOCC4)c3)cc2c1=O)NCC1CC1 | 7.10 | –
10 | O=C(Cn1c(-c2ccccc2)nc2ccc(-c3ccccc3CN3CCOCC3)cc2c1=O)NCC1CC1 | < 4.70 | –
11 | O=C(Cn1c(-c2ccccc2)nc2ccc(-c3ccc(CN4CCOCC4)cc3)cc2c1=O)NCC1CC1 | < 4.70 | –
12 | CCCNC(=O)Cn1c(-c2ccccc2)nc2ccc(-c3cccc(CN4CCC4)c3)cc2c1=O | 5.63 | –
13 | CC(C)NC(=O)Cn1c(-c2cccc(Cl)c2)nc2ccc(-c3cccc(CN4CCCCC4)c3)cc2c1=O | 8.05 | –
14 | COc1cccc(-c2nc3ccc(-c4cncc(CN(C)C)c4)cc3c(=O)n2CC(=O)NC(C)C)c1 | 7.11 | –
15 | CC(C)CNC(=O)Cn1c(-c2ccccc2)nc2ccc(-c3cccc(CN4CCC4)c3)cc2c1=O | 5.98 | –
16 | O=C(Cn1c(-c2ccccc2)nc2ccc(-c3cccc(CN4CCCC4)c3)cc2c1=O)NCC1CC1 | 6.41 | –
17 | CNCc1cccc(-c2ccc3nc(-c4ccccc4)n(CC(=O)NCC4CC4)c(=O)c3c2)c1 | 6.49 | –

Row | SMILES | pIC50 (Vasopressin V1b receptor) | other results
18 | COc1cccc(-c2nc3ccc(-c4cccc(CN5CCCCC5)c4)cc3c(=O)n2CC(=O)NC(C)C)c1 | 8.70 | –
19 | COc1cc(-c2nc3ccc(-c4cccc(CN(C)C)c4)cc3c(=O)n2CC(=O)NC(C)C)ccc1F | 9.00 | fold change (FC) (Homo sapiens [4]): > 10000; Papp A→B [1]: 6.8 ×10⁻⁶ cm/s; AUC(0-inf) [5]: 441 ng·h/mL; AUC(0-t) [6]: 930 ng·h/mL; inhibition (Rattus norvegicus [7]): Dose-dependent effect; microsomal CLint [2]: < 12 µL/min/mg; clearance [8]: 40.2 mL/min/kg; Papp B→A [3]: 9.1 ×10⁻⁶ cm/s; pIC50 [9]: < 4.77; fold change (FC) (Homo sapiens [10]): > 10000; half-life [11]: 1.61 h; fold change (FC) (Homo sapiens [12]): > 10000; Activity [13]: Active; bioavailability [14]: 45%; Vd [15]: 4.85 L/kg; inhibition (Rattus norvegicus [16]): Active
20 | CC(C)NC(=O)Cn1c(-c2cccc(Cl)c2)nc2ccc(-c3cccc(CN(C)C)c3)cc2c1=O | 7.72 | –
21 | COc1cccc(-c2nc3ccc(-c4cc(CN(C)C)ccn4)cc3c(=O)n2CC(=O)NC(C)C)c1 | 7.28 | –
22 | O=C(Cn1c(-c2ccccc2)nc2ccc(-c3ccc(CN4CCCCC4)cc3)cc2c1=O)NCC1CC1 | < 4.70 | –
23 | COc1cccc(-c2nc3ccc(-c4cccc(CN5CCC5)c4)cc3c(=O)n2CC(=O)NC(C)C)c1 | 7.34 | –
24 | COCCNCc1cccc(-c2ccc3nc(-c4ccccc4)n(CC(=O)NCC4CC4)c(=O)c3c2)c1 | 6.19 | –
25 | COc1cccc(-c2nc3ccc(-c4ccc(CN(C)C)s4)cc3c(=O)n2CC(=O)NC(C)C)c1 | 6.30 | –
26 | O=C(Cn1c(-c2ccccc2)nc2ccc(-c3cccc(CN4CCC4)c3)cc2c1=O)NCC1CC1 | 6.56 | –
27 | O=C(Cn1c(-c2ccccc2)nc2ccc(-c3cccc(CN4CCC4)c3)cc2c1=O)NC1CCCC1 | 6.62 | –
28 | O=C(Cn1c(-c2ccccc2)nc2ccc(-c3ccccc3CN3CCCCC3)cc2c1=O)NCC1CC1 | < 4.70 | –
29 | CC(C)NC(=O)Cn1c(-c2ccccc2)nc2ccc(-c3cccc(CN4CCC4)c3)cc2c1=O | 6.40 | –
30 | CN(C)Cc1cccc(-c2ccc3nc(-c4ccccc4)n(CC(=O)NCC4CC4)c(=O)c3c2)c1 | 6.50 | –
31 | CC(C)(C)NC(=O)Cn1c(-c2ccccc2)nc2ccc(-c3cccc(CN4CCC4)c3)cc2c1=O | 6.73 | –
32 | NCc1cccc(-c2ccc3nc(-c4ccccc4)n(CC(=O)NCC4CC4)c(=O)c3c2)c1 | 5.92 | –
33 | COc1cccc(-c2nc3ccc(-c4cccc(CN(C)C)n4)cc3c(=O)n2CC(=O)NC(C)C)c1 | 7.43 | –
